Measured values taken from ChEMBL document CHEMBL1131342, “Design, synthesis, and antiviral activity of alpha-nucleosides: D- and L-isomers of lyxofuranosyl- and (5-deoxylyxofuranosyl)benzimidazoles” (J Med Chem, 1998).

Key:
[1] = system: Human betaherpesvirus 5; assay: Compound was evaluated for its antiviral activity against HCMV virus using Yield reduction assay.
[2] = system: KB; assay: Compound was evaluated for the cytotoxicity by the inhibition of KB cell growth.; format: functional, cell-based; conditions: Homo sapiens
Procedure, shortened: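 KB cells plated at 3000–5000 cells/well and incubated overnight. Compound added in quadruplicate at six to eight concentrations, 48 h at 37 °C under CO₂, spanning two population doublings. Ethanol fixation, 0.1% crystal violet stain, dye eluted with acidified ethanol, absorbance at 570 nm. IC50 by regression on log concentration; 2-acetylpyridine thiosemicarbazone control.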

[3] = system: Human betaherpesvirus 5; assay: Antiviral activity assayed by ability to inhibit Towne strain of HCMV virus; format: functional, organism-based
Procedure, shortened: (§1)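 HFF monolayers in 24-well dishes infected with about 100 pfu HCMV/cm² (Towne or AD169). After adsorption, compound in growth medium at four to eight concentrations, duplicate wells, 7 days at 37 °C. Crystal violet stain, microscopic plaques counted, percent reduction vs no drug. IC50 from regression on log concentration; ganciclovir control.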

[4] = system: Human alphaherpesvirus 1; assay: Antiviral activity evaluated by their ability to inhibit the KOS strain of herpes simplex virus type-1 (HSV-1).ELISA was used
[5] = species on record: Homo sapiens; assay: Compound was evaluated for the cytotoxicity scored on HFF cells at time of HCMV plaque enumeration.; format: functional
Procedure, shortened: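 Stationary HFF cells not affected by virus, inspected microscopically for visual cytotoxicity at the time of HCMV plaque counting (7 days, 37 °C). Duplicate experiments.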

[6] = system: Human betaherpesvirus 5; assay: Compound was evaluated for the Antiviral activity against the AD169 strain of HCMV virus.; format: functional, organism-based
Procedure, shortened: as §1

[7] = system: Human betaherpesvirus 5; assay: Compounds was evaluated for the Antiviral activity against the AD169 strain of HCMV virus.; format: functional, organism-based
Procedure, shortened: as §1

[8] = system: Human betaherpesvirus 5; assay: Compound was evaluated for the Yield reduction assays on HCMV virus,; format: functional
Procedure, shortened: (§2)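 HFF cells in 96-well plates inoculated with HCMV at moi 0.5–1 pfu/cell. Compound in duplicate at 100 to 0.14 μM (1:3 serial dilutions), 7 days at 37 °C, then one freeze–thaw. Progeny titred by serial 1:3 dilution onto fresh HFF monolayers with plaque counting. IC90 from linear regression vs log concentration; ganciclovir control.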

[9] = system: Human alphaherpesvirus 1; assay: Antiviral activity evaluated by its ability to inhibit the KOS strain of herpes simplex virus type-1 (HSV-1).ELISA was used
[10] = system: Human betaherpesvirus 5; assay: Compound was evaluated for antiviral activity against HCMV virus using yield reduction assay.; format: functional
Procedure, shortened: as §2

[11] = system: Human alphaherpesvirus 1; assay: Antiviral activity against KOS strain of herpes simplex virus type-1 (HSV-1).ELISA was used
[12] = system: Human betaherpesvirus 5; assay: Compound was evaluated for its antiviral activity by its ability to inhibit Towne strain of HCMV virus.The plaque assay was used; format: functional, organism-based
Procedure, shortened: as §1

SMILES	IC90 [1]	IC50 [2]	IC50 ([3]; Human betaherpesvirus 5)	IC50 [4]	IC50 [5]	further results
OC[C@H]1O[C@H](n2c(Cl)nc3cc(Cl)c(Cl)cc32)[C@@H](O)[C@H]1O	> 100 µM	> 100 µM	18 µM	90 µM	> 100 µM	IC50 ([6]; Human betaherpesvirus 5): 9 µM
CCCNc1nc2cc(Cl)c(Cl)cc2n1[C@@H]1O[C@@H](C)[C@@H](O)[C@H]1O	2.8 µM	65 µM	32 µM	> 100 µM	100 µM	
CSc1nc2cc(Cl)c(Cl)cc2n1[C@@H]1O[C@H](CO)[C@@H](O)[C@H]1O	> 100 µM	> 100 µM	> 100 µM	> 100 µM	> 100 µM	
CNc1nc2cc(Cl)c(Cl)cc2n1[C@@H]1O[C@H](CO)[C@@H](O)[C@H]1O	> 100 µM	> 100 µM	> 100 µM	> 100 µM	> 100 µM	
C[C@@H]1O[C@@H](n2c(Br)nc3cc(Cl)c(Cl)cc32)[C@H](O)[C@@H]1O	2 µM	60 µM	0.4 µM	> 100 µM	32 µM	
CSc1nc2cc(Cl)c(Cl)cc2n1[C@@H]1O[C@@H](CO)[C@@H](O)[C@H]1O		> 100 µM	> 100 µM	> 100 µM	> 100 µM	
OC[C@H]1O[C@@H](n2c(Cl)nc3cc(Cl)c(Cl)cc32)[C@H](O)[C@@H]1O	3.4 µM	> 100 µM		> 100 µM	190 µM	IC50 [7]: 1.8 µM; IC50 [3]: 18 µM; IC50 ([6]; Human betaherpesvirus 5): 2.6 µM; IC90 [8]: 1.4 µM
CCCNc1nc2cc(Cl)c(Cl)cc2n1[C@@H]1O[C@H](CO)[C@@H](O)[C@H]1O	17 µM	> 100 µM	60 µM	> 100 µM	> 100 µM	IC50 ([6]; Human betaherpesvirus 5): 32 µM
Nc1nc2c(ncn2COC(CO)CO)c(=O)[nH]1 [GANCICLOVIR]		> 100 µM			> 100 µM	IC90 [8]: 1.6 µM
OC[C@H]1O[C@H](n2c(Br)nc3cc(Cl)c(Cl)cc32)[C@@H](O)[C@H]1O (stereo in doubt; 4b)		> 100 µM	6 µM		> 100 µM	IC50 [9]: 50 µM; IC90 [10]: 65 µM; IC50 [6]: 4.2 µM
OC[C@@H]1O[C@@H](n2c(S)nc3cc(Cl)c(Cl)cc32)[C@H](O)[C@@H]1O	> 100 µM	> 100 µM	> 100 µM	> 100 µM	> 100 µM	
OC[C@H]1O[C@@H](n2c(S)nc3cc(Cl)c(Cl)cc32)[C@H](O)[C@@H]1O	> 100 µM	> 100 µM	> 100 µM	> 100 µM	> 100 µM	
OC[C@H]1O[C@H](n2c(Br)nc3cc(Cl)c(Cl)cc32)[C@@H](O)[C@H]1O (stereo in doubt; 4a)	0.8 µM					IC50 [11]: > 100 µM; IC50 [12]: 2.8 µM; IC50 [6]: 0.8 µM
O=C(O)P(=O)(O)O [FOSCARNET]					> 100 µM	
CCCNc1nc2cc(Cl)c(Cl)cc2n1[C@@H]1O[C@H](C)[C@@H](O)[C@H]1O	2 µM		10 µM		> 100 µM	
CCCNc1nc2cc(Cl)c(Cl)cc2n1[C@@H]1O[C@@H](CO)[C@@H](O)[C@H]1O	19 µM	> 100 µM	> 100 µM	> 100 µM	> 100 µM	IC50 ([6]; Human betaherpesvirus 5): 11 µM
C[C@H]1O[C@@H](n2c(Br)nc3cc(Cl)c(Cl)cc32)[C@H](O)[C@@H]1O	12 µM	> 100 µM	32 µM	50 µM	100 µM	
C[C@H]1O[C@@H](n2c(Cl)nc3cc(Cl)c(Cl)cc32)[C@H](O)[C@@H]1O	8 µM	75 µM	32 µM	60 µM	45 µM	
CNc1nc2cc(Cl)c(Cl)cc2n1[C@@H]1O[C@@H](CO)[C@@H](O)[C@H]1O		> 100 µM	> 100 µM	> 100 µM	> 100 µM	
C[C@@H]1O[C@@H](n2c(Cl)nc3cc(Cl)c(Cl)cc32)[C@H](O)[C@@H]1O	0.2 µM	60 µM	0.2 µM	20 µM	32 µM	
